Assay outcomes deposited in PubChem BioAssay by several laboratories.
Sampled rows, rich in hits. Any-hit rate of the full collection: about 1.8%.
Cneo AK release: causes C. neoformans cell lysis; 360,000 tested, 0.2% active; lysis activity, % at 15 µM; adenylate kinase release luminescence, 4 h; normalised: neutral wells 0, clomiphene wells 100;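 active means mean lysis activity across replicates of at least 80%, whatever share of replicates individually reach that level; inactive means mean lysis activity below 80%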
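Material – log-phase Cryptococcus neoformans yeast cells · Input – 5 × 10^6 yeast cells/mL · Medium – fresh YPD growth medium · Doses – single compound concentration per well · Timing – static 4 h at 37 °C with compound, 1 h detection · Detection – adenylate kinase release luminescence · Read-out – signal increase indicating cell lysis · Control set – Clomiphene as positive lysis control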
Efflux pump inh: inhibitors of Candida antifungal efflux pumps expressed in yeast; S. cerevisiae Candida pump triplex, Nile Red efflux; inhibition, % at 10 µM; 330,000 tested, 0.44% active;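 active means plate passing quality check with inhibition over a set limit, or well fluorescence over plate mean plus 4 SD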;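 further: Nile Red retained in pooled yeast measured as flow cytometry median fluorescence; higher means more Nile Red kept so more efflux inhibition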
Mot1-301 SUMO: inhibitors of SUMOylation pathway: yeast Mot1-301 growth rescue; 320,000 tested, 1% active; growth rescue, % at 18.8 µM; S. cerevisiae Mot1-301 growth rescue, ATP luminescence, 38.5C; percent above DMSO median, 100 means doubled;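 active means every valid replicate shows activation above 250% relative to neutral control wells; inactive means the rest, any valid replicate at or below 250%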
Statin myotox sup: protects C2C12 myotubes from simvastatin toxicity. ATP luminescence, 48 h; scaled: DMSO 0, geranylgeraniol control 100. rescue of ATP level, % at 7.49 µM. 330,000 tested, 0.78% active. AID 602340;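 active means mean ATP rescue above about 67%, or every replicate alone reaching that limit, limit read from the data, passing the limit was not always enough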;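 further: myotubes were challenged with 10 µM simvastatin during compound exposure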
Each line names hits and unclear results; the compound was inactive in the other large screens; ! = not confirmed by another sample.

CCc1nn(C(CC)C(=O)NCCc2ccc(OC)cc2OC)c(=O)c2cc3occc3n12 (stereo not given)	none
CC1CCCC(C)N1C(=O)C1CC(c2ccc(F)cc2)=NO1 (stereo not given)	Statin myotox sup 92
CCCN(C)C[C@H]1OCCCC[C@@H](C)Oc2ccc(NC(=O)Nc3c(C)noc3C)cc2C(=O)N([C@H](C)CO)C[C@@H]1C	none (no result: Efflux pump inh, Mot1-301 SUMO)
O=S(=O)(NC[C@@H]1[C@H](c2ccccc2)[C@H](CO)N1CC1CC1)c1ccccc1	none (no result: Efflux pump inh, Mot1-301 SUMO)
O=C(CC1CC1)N1[C@@H]2CN(S(=O)(=O)c3ccccc3)c3ccccc3[C@@H]2[C@@H]1CO	Cneo AK release 106.3 (no result: Efflux pump inh, Mot1-301 SUMO)
CC(=O)Nc1ccc(NC(=O)C(C)OC(=O)c2ccc(N(C)C)cc2)cc1 (stereo not given)	none
O=C(NC1CCCC1)c1ccc(CSc2nc3ccncc3n2Cc2ccc(F)cc2)cc1	none
C[C@@H]1CN([C@@H](C)CO)C(=O)c2cc(C3=CCCCC3)cnc2O[C@H]1CN(C)C(=O)Cc1cccnc1	Cneo AK release 110 (no result: Efflux pump inh, Mot1-301 SUMO)
CCCCOC(=O)CSC1=C(C#N)C(c2ccc3c(c2)OCO3)CC(=O)N1 (stereo not given)	Statin myotox sup 101.5
COc1ccc(S(=O)(=O)N2CCCC(C(=O)NCCN3CCOCC3)C2)cc1C (stereo not given)	Mot1-301 SUMO 317.8
O=C(O)c1c2c(nc3ccc(S(=O)(=O)N4CCC(C(=O)NCc5ccccc5Cl)CC4)cc13)CCCC2	Statin myotox sup 77
Cc1ccc(O)c(C(=O)CC(=O)c2ccc(C(C)(C)C)cc2)c1	none
CC(C)NC(=O)Cn1c(=O)n(CC(=O)N2CCCCC2)c(=O)c2sccc21	Statin myotox sup 101.1
O=C(O)COn1c(-c2ccccc2)nc2ccc([N+](=O)[O-])cc21	Statin myotox sup 105
COc1cc(CN(C)Cc2cc(=O)n3ccsc3n2)ccc1OC(F)F	none (no result: Cneo AK release, Statin myotox sup)
COc1ccc(C#Cc2cnc3c(c2)C(=O)N([C@H](C)CO)C[C@H](C)[C@@H](CN(C)C(=O)Nc2cccc(OC)c2)O3)cc1	Statin myotox sup 112! (no result: Efflux pump inh, Mot1-301 SUMO)
O=C(COC(=O)C1=COCCO1)NCc1ccc(F)cc1	none
COc1ccc(C(C(C(=O)c2cccs2)N2CCOCC2)N2CCOCC2)cc1OC (stereo not given)	none
O=C(C[C@@H]1CC[C@@H](NC(=O)C2CCOCC2)[C@H](CO)O1)NCC1CCCCC1	none (no result: Efflux pump inh, Mot1-301 SUMO)
Cc1cc([N+](=O)[O-])ccc1NC(=O)CSc1nncn1-c1ccccn1	Mot1-301 SUMO 737
Cc1c(NC(=O)c2ccc([N+](=O)[O-])o2)cccc1-c1nc2ncccc2o1	Statin myotox sup 106.5
O=S(=O)(c1cccc2nsnc12)N1CCOCC1	Statin myotox sup 114
CCN1C(=NCc2ccco2)N[C@@H](c2cccc(C(F)(F)F)c2)C(C(=O)OC)=C1C	Statin myotox sup 88
COCC#Cc1cnc2c(c1)C(=O)N([C@@H](C)CO)C[C@H](C)[C@H](CN(C)C(=O)Nc1ccc(OC)cc1)O2	Cneo AK release 109 (no result: Efflux pump inh, Mot1-301 SUMO)
COc1ccc(C(=O)/C(=C/c2cccs2)c2nc3ccccc3o2)cc1	Statin myotox sup 94
O=C1OC(Nc2nccs2)c2ccccc21 (stereo not given)	none (no result: Statin myotox sup)
CCOCCCn1c(=NC(=O)c2ccco2)c(C(=O)OCC)cc2c(=O)n3cccc(C)c3nc21	none (no result: Cneo AK release)
COc1ccc(NC(=O)CSc2nnc(Cc3cccn3C)n2-c2ccc(F)cc2)cc1	none
COc1ccc(S(=O)(=O)Nc2cccc3c2O[C@H](CN(C)C(=O)Nc2ccc(F)cc2)[C@H](C)CN([C@@H](C)CO)C3=O)cc1	Statin myotox sup 130 (no result: Efflux pump inh, Mot1-301 SUMO)
COC(=O)c1ccc(NC(=O)C2C3C=CC(O3)C2C(=O)O)cc1 (stereo not given)	Statin myotox sup 90
CC(=O)c1c[nH]c(C(=O)NCC2CCCO2)c1 (stereo not given)	none
CCOC(=O)C1CCCN(C(=O)c2cc3ccccc3cc2OC)C1 (stereo not given)	none (no result: Efflux pump inh, Mot1-301 SUMO)
Cc1ccc(-c2cc(C(F)F)n3ncc(C(=O)N4CCCCC4c4cccnc4)c3n2)cc1 (stereo not given)	Mot1-301 SUMO 548 (no result: Cneo AK release, Statin myotox sup)
CCOC(=O)C1=C(O)c2ccccc2C(=O)/C1=C\c1ccc(C)cc1	Mot1-301 SUMO 280 (no result: Cneo AK release, Statin myotox sup)
CC(C)NC(=O)Nc1cccc2c1O[C@H](CN(C)Cc1ccc(-c3ccccc3)cc1)[C@@H](C)CN([C@@H](C)CO)C2=O	Statin myotox sup 66 (no result: Efflux pump inh, Mot1-301 SUMO)
CCOC(=O)CCCCC(=O)c1[nH]c(=O)[nH]c1Cn1ccnc1	none (no result: Mot1-301 SUMO)
Cc1nc2ccc(NC(=O)Cc3ccc(Br)cc3)cc2s1	none (no result: Cneo AK release, Statin myotox sup)
Cc1cc(=O)oc(C)c1C(=O)NCCNC(=O)c1c(C)cc(=O)oc1C	Statin myotox sup 121.1
Cc1cn([C@H]2C[C@H](O)[C@@H](CCC(=O)NCCCn3ccnc3)O2)c(=O)[nH]c1=O	none (no result: Mot1-301 SUMO)
Cc1ccc(Sc2ncnc3onc(C)c23)cc1	Statin myotox sup 98
COc1ccc2[nH]c(=O)c(CN(C)C(=O)COc3ccccc3)cc2c1	Statin myotox sup 72.2
CC(=O)C[C@@H](O)CC(=O)[C@@H]1OC(=O)CCCCCCc2ccccc21	Statin myotox sup 112
CC(C)c1ccc(/C=C/C(=O)Nc2nn[nH]n2)cc1	none (no result: Cneo AK release, Statin myotox sup)
CCC(C(=O)Nc1ccncc1)c1ccccc1 (stereo not given)	none (no result: Cneo AK release, Statin myotox sup)
COCCCN1CC(=O)N2C(c3ccc(OC)c(OC)c3)c3[nH]c4ccccc4c3C[C@H]2C1=O (stereo not given in full)	Mot1-301 SUMO 305
COc1ccc(CN2[C@H](CO)[C@H]3c4ccccc4NC[C@H]32)cc1	Statin myotox sup 157 (no result: Efflux pump inh, Mot1-301 SUMO)
CC(=O)c1ccc(OCC(O)CN2CCN(CC(O)COc3ccc(C(C)=O)cc3)CC2)cc1 (stereo not given)	Statin myotox sup 109.2 (no result: Mot1-301 SUMO)
CCOC(=O)C1=C(CC)Nc2ccccc2N=C1NC(=O)c1ccc(S(=O)(=O)N(C)C)cc1	none
Fc1ccc(-c2noc(C3CCN(Cc4cccnc4)CC3)n2)cc1	Mot1-301 SUMO 847.5
CC(C)C[C@H](NC(=O)[C@@H]1Cc2c([nH]c3ccccc23)C2c3ccccc3C(=O)N21)C(=O)NCC1CCCO1 (stereo not given in full)	none
CC(C)c1ccc(CNC(=O)C(=O)NCCCn2ccnc2)cc1	none
CCS(CC)=NS(=O)(=O)c1ccc(NC(C)=O)cc1	Cneo AK release 123
C[C@H](CO)N1C[C@H](C)[C@@H](CN(C)Cc2ccc(Cl)c(Cl)c2)Oc2ccc(NS(=O)(=O)c3ccccc3)cc2CC1=O	none (no result: Efflux pump inh, Mot1-301 SUMO)
CC(=O)C[C@H](O)CC(=O)[C@H]1OC(=O)CCCCCc2ccccc21	none
N/C(=N\OC(=O)c1cccc(Br)c1)c1ccc(Br)cc1	Statin myotox sup 96
C[C@@H]1CCCCO[C@H](CN(C)C(=O)Nc2ccc3c(c2)OCO3)[C@H](C)CN([C@@H](C)CO)C(=O)c2cc(NS(=O)(=O)c3ccc(F)cc3)ccc2O1	Statin myotox sup 92 (no result: Efflux pump inh, Mot1-301 SUMO)
Cc1csc(NC(=O)CSc2nnc(-c3ccccn3)n2-c2ccc(C)c(C)c2)n1	none (no result: Statin myotox sup)
